PMI activator: phosphomannose isomerase (human) activation | P34949 | purified human PMI, coupled resazurin fluorescence, 20 min; active compounds read high; 1 = vehicle control, 0 substrate-free wells | hit rate 0.005% among 190,000 | AID 1214 | activation factor at 20 µM;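 active = activation factor of 2 or more at 20 µM, relative to plate controls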
Target sequence (P34949 whole entry, looked up): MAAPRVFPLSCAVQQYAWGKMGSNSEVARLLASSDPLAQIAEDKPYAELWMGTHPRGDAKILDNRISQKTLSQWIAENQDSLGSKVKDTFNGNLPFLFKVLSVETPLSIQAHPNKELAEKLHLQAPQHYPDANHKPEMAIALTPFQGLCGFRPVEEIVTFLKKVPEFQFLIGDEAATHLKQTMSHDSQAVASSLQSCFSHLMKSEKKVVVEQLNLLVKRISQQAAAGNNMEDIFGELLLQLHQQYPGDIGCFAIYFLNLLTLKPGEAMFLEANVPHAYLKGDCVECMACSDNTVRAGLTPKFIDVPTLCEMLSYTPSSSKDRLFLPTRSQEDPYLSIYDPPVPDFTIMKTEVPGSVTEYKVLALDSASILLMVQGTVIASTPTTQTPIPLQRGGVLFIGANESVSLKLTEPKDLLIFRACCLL
Cl transport mod: modulates chloride dependent transport by human KCC2; AID 1456; hit rate 2.2% among 190,000; KCC2 cells, thallium flux FluoZin-2 fluorescence; Q9H2X9; B-score of Tl+ flux slope (higher = more flux/activation; lower = inhibition) at 10 µM;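 active = thallium flux slope and its plate-corrected score both differing from the plate sample mean at a set confidence after two filtering rounds, in either direction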;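 also: slope of fluorescence scaled to starting intensity during 10 to 20 s after thallium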
ABCB1 inh: human ABCB1 inhibition, ABCG2 as counter-screen; CCRF-Adr cells, JC-1 efflux, flow cytometry; inhibition, % at 6.6 µM; hit rate 0.067% among 190,000; AID 1326; in the data active = inhibition above about 40%;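 also: 0% = vehicle and 100% = reference inhibitor; higher value means more JC-1 retained so stronger ABCB1 efflux block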
ROMK primary: modulators of human ROMK potassium channel; Tet-inducible ROMK, thallium flux fluorescence; actives lie on both sides; hit rate 2% among 130,000; B-score at 10 µM; AID 1918;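 active = signal ratio slope over the read window, or its plate-corrected B-score, at least 3 SD from the plate mean, either direction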;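 also: B-score of the F/F0 ratio slope over 7 to 12 s after thallium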
PMI act satM6P: increases human PMI activity with near-saturating mannose 6-phosphate; P34949; coupled PMI enzyme assay, resazurin fluorescence, 20 min; active compounds read high; 1 = untreated enzyme, 0 = substrate-free blank; activation factor at 20 µM; hit rate 0.34% among 190,000; AID 1216;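 active = activation factor of 2 or more at 20 µM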
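Material: human phosphomannose isomerase with PGI, G6PDH, diaphorase coupling enzymes. Quantity: 15 ng/mL PMI. Medium: HEPES pH 7.4 buffer with MgCl2 and Tween-20. Reagent: Near-saturating mannose-6-phosphate, 1.0 mM. Compound: 20 µM single dose. Times: enzyme reaction with compound 20 min at room temperature. Detection: resorufin fluorescence at Ex 544/Em 590 nm.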
ABCG2 inh: inhibitors of human ABCG2 transporter, ABCB1 counter-screen | IgMXP3 cells, JC-1 efflux, flow cytometry | inhibition, % at 6.6 µM | hit rate 0.1% among 190,000 | AID 1325;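 active = inhibition above 80%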;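 also: 0% = DMSO and 100% = nicardipine control wells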
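Read-out basis: Efflux inhibition in percent versus controls | Test system: ABCG2 IgMXP3 and barcoded ABCB1 CCRF-Adr cell mix | Quantity: 3 million cells/mL in well | Schedule: 10 min at 25 °C | Control set: Nicardipine as high control, DMSO as low control | Reagent: JC-1 as fluorescent efflux pump substrate | Signal: Flow cytometry of retained JC-1 fluorescence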
KCC2 sec1: confirmation of human KCC2 transport modulators. shares compounds with Cl transport mod. HEK293-KCC2, thallium flux, FluoZin2 fluorescence; active compounds read high. normalised thallium flux (F/F0 slope) at 10 µM. hit rate 15% among 3,700;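 active = thallium flux slope above the same plate's solvent-only control mean plus 3 SD; inconclusive = the two replicate wells disagree; inactive = no significant difference from solvent-only control wells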
KCC2 bumet counter: thallium flux persisting under bumetanide in KCC2 cells, counter-screen secondary assay | hit rate 49% among 3,700 | HEK293-KCC2 + bumetanide/ouabain, thallium flux FluoZin2; active compounds read high | normalized thallium flux at 10 µM | shares compounds with Cl transport mod;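 active = thallium entry rate above the same plate's blocked-transporter control wells by more than 3 SD; inconclusive = the two repeat wells disagree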;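 also: raw slope of fluorescence over initial fluorescence between 10 and 20 s after thallium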
KCC2 secondary2: KCC2 (human) modulation, second secondary assay. shares compounds with Cl transport mod. AID 1715. normalized thallium flux at 10 µM. hit rate 23% among 3,700. HEK293-KCC2, thallium flux FluoZin2 fluorescence; actives lie on both sides; F/F0 rise rate, 10–20 s post-thallium;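 active = thallium flux slope more than 3 SD above or below the plate's solvent-only control mean, mostly below; inconclusive = the two repeat wells disagreed; inactive = no significant shift from solvent-only controls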;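 also: raw slope with 0.1% DMSO as baseline and bumetanide as block control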
HEK counter1: acts in parental HEK cells, KCC2 counter-screen. thallium flux rate (normalised fluorescence) at 10 µM. AID 1716. hit rate 46% among 3,700. HEK293 parental cells, thallium flux FluoZin2, ouabain; baseline-ratio fluorescence slope, 10–20 s after thallium. shares compounds with Cl transport mod;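 active = thallium flux rate significantly above the same plate's solvent-only control wells, beyond their mean plus 3 SD; inconclusive = the two replicate wells gave conflicting results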
KCC2 retest ouab: KCC2 (human) modulation, ouabain retest; shares compounds with Cl transport mod; HEK293-KCC2, thallium flux FluoZin2 fluorescence; bidirectional: low = inhibitor, high = activator; raw Tl+ flux slope (below DMSO = inhibition, above = activation) at 10 µM; hit rate 48% among 3,700; AID 1717;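 active = thallium flux slope beyond 3 SD from same-plate DMSO control mean in most replicates, usually higher, sometimes lower; inconclusive = repeat tests gave conflicting results; inactive = no significant difference from controls in most replicates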;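 also: slope of initial-normalized fluorescence between seconds 10 and 20 after thallium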
HEK counter2: counter-screen for KCC2 modulators: effect in parental HEK293 cells. shares compounds with Cl transport mod. thallium flux FluoZin-2 fluorescence slope. thallium flux slope at 10 µM. hit rate 33% among 3,700;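 active = thallium flux slope above the same plate's solvent-control mean plus 3 SD in both duplicate wells; inconclusive = duplicate wells that disagreed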;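 also: run without ouabain in cells lacking the KCC2 cotransporter; slope of fluorescence scaled to its starting value between 10 and 20 s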
Starred values were filed as active, the others as inactive; ? = inconclusive; · = no result shown. This is a sample that favours compounds with a hit; in the whole collection about 3.3% have one here.

SMILES	PMI activator	Cl transport mod	ABCB1 inh	ROMK primary	PMI act satM6P	ABCG2 inh	KCC2 sec1	KCC2 bumet counter	KCC2 secondary2	HEK counter1	KCC2 retest ouab	HEK counter2
N#Cc1c(-c2ccccc2)nc(SCc2nc(N)nc(N3CCCCC3)n2)[nH]c1=O	0.9	-2.7*	0	·	1	-2	?	0.0046	0.025*	0.0059*	0.012*	?
CC1=C(C(=O)OCCOc2ccccc2)C(c2ccc(C)o2)C2=C(CC(C)(C)CC2=O)N1 (configuration not stated)	0.9	-2.7	2	-3.1	0.9	30	·	·	·	·	·	·
CCOC(=O)C1=C(CC)Nc2ccccc2N/C1=N\S(=O)(=O)c1cc(Br)ccc1Br	1.2	-4*	0	1.2	1.1	0	0.0055	?	0.024*	0.0063*	0.015*	?
C/C(=N\NC(=O)C(=O)Nc1cccc(C(F)(F)F)c1)c1ccc(Cl)s1	1	1.8	0	·	1	1	·	·	·	·	·	·
CCOc1[nH]n(-c2ccccc2)c(=O)c1C=Nc1ccc(OC)cc1	1	4.1*	4	-0.45	0.9	11	0.0066	0.01*	0.032	0.0093*	0.021	?
Cc1nc(C(=O)NNC(=O)c2ccccc2Cl)c(C(F)(F)F)o1	·	5.6*	·	·	·	·	0.0072	0.007*	0.03	0.0095*	?	?
CC1(C)CC2(CCO1)C(Nc1ccccc1)=NC(=S)N2c1ccccc1 (configuration not stated)	·	14*	·	-0.66	·	·	0.014*	0.034*	0.035	0.021*	0.029	0.014*
CCOc1ccccc1/C=C(\C#N)C(=O)Nc1cccc(C(=O)O)c1	·	-1.6	·	·	·	·	·	·	·	·	·	·
CCOC(=O)N1CCC(NC(=O)c2csc3c2CCCC3)CC1	0.9	0.73	0	·	1	0	·	·	·	·	·	·
Cc1cc(-c2ccccc2C(=O)O)on1	0.9	0.35	0	·	0.9	1	·	·	·	·	·	·
Cc1nc(SCC(=O)Nc2c(C)nn(C)c2C)c2cnn(-c3ccccc3)c2n1	1	-6.8*	0	·	1	2	0.0069	0.0064	0.027	0.0064	0.02	0.0093
S=c1[nH]nc(-c2ccncc2)n1CC1CCCO1 (configuration not stated)	1	0.28	0	·	1	1	·	·	·	·	·	·
C/C(=N\NC(=S)Nc1cc(S(=O)(=O)N2CCOCC2)ccc1Cl)c1ccccc1F	0.9	6.9*	1	-0.24	0.9	4	?	0.025*	0.03	0.015*	0.044*	0.01
O=S(=O)(c1ccc2oc(=S)[nH]c2c1)N1CCCCC1	·	-0.41	·	·	·	·	·	·	·	·	·	·
COc1ccc(-n2ncc3c(NCc4ccco4)ncnc32)cc1	1	·	0	0.53	1	3	·	·	·	·	·	·
CCOc1ccc(CCNC(=O)CN2C(=O)NC(CCSC)C2=O)cc1OCC (configuration not stated)	0.9	-0.33	1	-1	1	3	·	·	·	·	·	·
Oc1ccccc1/C=N/NC(=S)NC1CC2C=CC1C2 (configuration not stated)	·	18*	·	·	·	·	?	0.052*	0.034	0.025*	0.031	0.014*
O=c1ccc(Cc2ccccn2)n[nH]1	1	2.4*	-1	1	1	-9	0.0098	0.0063	0.036	0.008	0.022	0.011
O=c1c2ccc(Cl)cc2nc(-c2ccc([N+](=O)[O-])cc2)n1O	1.1	57*	0	2.2	1.3	8	0.012*	0.092*	0.059*	0.065*	0.079*	0.042*
CC(C)NC(=O)c1nn2c(C(F)(F)F)cc(-c3ccco3)nc2c1Cl	·	-0.27	1	-0.55	·	40	·	·	·	·	·	·
COc1cc(/C=N/NS(=O)(=O)c2ccc(C)c([N+](=O)[O-])c2)ccc1O	1.3	0.74	0	-0.15	1.2	2	·	·	·	·	·	·
Cc1ccc2cc(C)c3nnc(SCC(=O)Nc4nc5c(s4)CCCC5)n3c2c1	1	·	1	-1.4	1.1	1	·	·	·	·	·	·
COc1ccccc1N1C(=O)CC(Sc2n[nH]c(-c3cccc(C)c3)n2)C1=O (configuration not stated)	0.5	-0.045	-1	0.33	0.8	-4	·	·	·	·	·	·
Cc1ccc(CSC2=NCCN2C(=O)c2ccc(S(=O)(=O)N(C)C)cc2)cc1	1	0.44	1	-0.3	1	1	·	·	·	·	·	·
CCOC(=O)CC1C(=O)NCCN1c1nc2c(C)cccn2c(=O)c1/C=C1\SC(=S)N(CC(C)C)C1=O (configuration not stated)	·	-9*	·	·	·	·	0.00069*	-0.0059*	0.014*	-0.0023*	-0.0016*	0.0041*
SMILES	PMI activator	Cl transport mod	ABCB1 inh	ROMK primary	PMI act satM6P	ABCG2 inh	KCC2 sec1	KCC2 bumet counter	KCC2 secondary2	HEK counter1	KCC2 retest ouab	HEK counter2
COCNc1nc(OCC#N)nc(N(C)C)n1	1	7.6*	2	0.38	1	-2	0.0069	0.0052	0.03	0.0084	0.019	0.012
CCOC(=O)Cn1nc(C)n(-c2ccc(F)cc2)c1=O	1	1.7	0	0.043	1	1	·	·	·	·	·	·
CC(C)N(C(=O)CSc1nc2c([nH]1)c(=O)n(C)c(=O)n2C)c1ccccc1	0.9	-3.7*	0	·	0.9	3	0.01	0.0064	0.03	0.0078	0.019	0.01
COc1ccc(OCc2n[nH]c(=S)o2)cc1	0.9	-3.1	0	0.47	1	5	·	·	·	·	·	·
CCOC(=O)CN1C(=O)CSc2ccc(S(=O)(=O)N3CCCC3)cc21	·	-0.07	·	-0.0047	·	·	·	·	·	·	·	·
CC(C)(O)C(=O)NNC(=S)Nc1cccc(C(F)(F)F)c1	0.9	-0.012	0	1	1	-1	·	·	·	·	·	·
CCN(CC)c1ccc(C(=O)Nc2cccc(F)c2)cc1	0.9	-3.3*	1	·	0.9	6	0.018	0.0038	0.027	?	0.014	0.0094
CCn1c(NN)nc2sc3c(c2c1=O)CCC3	1.4	6*	-1	0.23	1.6	-2	0.014*	0.019*	0.035	0.018*	0.03*	?
O=c1c2cc3c(cc2[nH]c(=S)n1Cc1ccco1)OCO3	1	6.5*	0	·	1.1	21	?	0.027*	0.028	0.012*	?	0.01*

Compound activity deposited in PubChem by several laboratories.
